Experimental data published in publication PMC2853048 (Journal of medicinal chemistry, 2009).

Tests used:
human Gli1 = target: T1, human Gli1 (Homo sapiens, UniProt P08151); test: Gli-mediated transcription reporter assay in C3H10T1/2 cells with exogenous Gli1; format: cell-based; settings: Gli1-transfected C3H10T1/2 cells, 24 h, 20 µM or 40 µM
T1 sequence (P08151 1-1106): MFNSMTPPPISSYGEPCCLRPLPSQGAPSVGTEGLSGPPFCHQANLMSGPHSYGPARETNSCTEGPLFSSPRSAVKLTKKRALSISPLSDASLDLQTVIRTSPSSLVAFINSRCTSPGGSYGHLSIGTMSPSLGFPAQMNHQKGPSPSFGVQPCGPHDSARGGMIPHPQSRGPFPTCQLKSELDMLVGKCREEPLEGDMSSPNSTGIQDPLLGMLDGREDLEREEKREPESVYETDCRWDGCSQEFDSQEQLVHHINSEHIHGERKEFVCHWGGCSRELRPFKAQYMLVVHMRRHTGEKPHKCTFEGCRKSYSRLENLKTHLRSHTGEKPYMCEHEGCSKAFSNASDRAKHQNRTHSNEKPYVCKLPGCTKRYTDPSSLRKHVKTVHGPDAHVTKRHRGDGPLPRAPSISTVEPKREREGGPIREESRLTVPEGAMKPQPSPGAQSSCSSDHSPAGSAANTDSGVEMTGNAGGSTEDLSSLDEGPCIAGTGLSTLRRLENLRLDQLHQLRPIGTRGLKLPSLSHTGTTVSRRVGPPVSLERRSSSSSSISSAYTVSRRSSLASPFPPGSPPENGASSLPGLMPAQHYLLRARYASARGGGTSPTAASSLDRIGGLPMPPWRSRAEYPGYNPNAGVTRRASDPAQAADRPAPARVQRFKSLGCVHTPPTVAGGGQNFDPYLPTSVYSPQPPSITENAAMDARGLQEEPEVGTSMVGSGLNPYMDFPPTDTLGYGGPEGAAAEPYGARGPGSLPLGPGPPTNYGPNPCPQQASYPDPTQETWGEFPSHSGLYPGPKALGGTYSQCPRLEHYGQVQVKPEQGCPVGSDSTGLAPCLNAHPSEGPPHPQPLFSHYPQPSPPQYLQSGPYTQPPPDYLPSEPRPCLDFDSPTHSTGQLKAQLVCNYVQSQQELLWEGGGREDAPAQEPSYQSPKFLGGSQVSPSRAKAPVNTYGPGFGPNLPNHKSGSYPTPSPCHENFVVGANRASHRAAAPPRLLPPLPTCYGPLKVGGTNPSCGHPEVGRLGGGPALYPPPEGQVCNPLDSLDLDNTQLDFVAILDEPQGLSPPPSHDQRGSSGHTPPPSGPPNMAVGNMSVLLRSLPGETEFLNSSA

endogenous Gli1 = test: Gli-mediated transcription reporter assay in Rh30 cells; format: cell-based; settings: Rh30 cells without cotransfection of exogenous Gli1, 24 h, 10, 20 or 40 µM
Method in brief: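 Rh30 cells were grown in RPMI-1640 with 10% FBS at 37 °C, 5% CO2. At about 70% confluence they were transfected overnight with GliLuc-BS (500 ng/mL) and pRL-CMV (2.5 ng/mL) using Fugene6. Cells were replated, then dosed 18 h later for 24 h. Lysates were read by dual luciferase (firefly/Renilla). DMSO = 0% inhibition; triplicates, SE shown.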

exogenous Gli1 protein = test: Western blot of Gli1 protein levels in Gli1-transfected C3H10T1/2 cells; format: cell-based, human
[1] = Stability of compounds in C3H10T1/2 cell cultures; format: in vitro ADME, mouse; settings: 24 hours
C3H10T1/2 cells = test: Toxicity towards C3H10T1/2 cells in the reporter assay; format: cell-based, mouse; settings: data not shown
BJ-hTERT cells = test: Cell viability assay; format: cell-based; settings: noncancerous human skin fibroblasts, 40 µM, 72 h
Method in brief: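 Cells plated in 384-well format 24 h before dosing. A 10-mM DMSO stock was diluted in EMEM to 160 µM (4×) and added in triplicate to a final 40 µM. Incubated 68 h at 37 °C, then Alamar Blue for 4 h at 37 °C. Fluorescence read at ex 510 / em 590 nm; viability expressed relative to DMSO control wells.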

For `C[C@H](C(=O)NCCc1ccc(O)cc1)c1cccc(C(=O)c2ccccc2)c1` [Compound 36, (S)-2-(3-Benzoylphenyl)-N-(4-hydroxyphenethyl)propanamide], the “inhibition of Gli1-mediated transcription (Gli-reporter activity), in words” value (human Gli1) was “high activity”, the “inhibition of Gli-reporter activity in Rh30 cells, in words” value (endogenous Gli1) was “downregulated” and the “exogenous Gli1 protein level” value (exogenous Gli1 protein) was “not reduced”. The “stability in the C3H10T1/2 cell cultures” value [1] was “stable”, the “toxicity towards the C3H10T1/2 cells” value (C3H10T1/2 cells) was “minimal toxicity as compared to 32” and the “cell viability / toxicity, BJ-hTERT” value (BJ-hTERT cells) was “without showing toxicity”.
